# In PubChem BioAssay AID624038 (The Scripps Research Institute Molecular Screening Center, 2012):
# Out of some 360,000 compounds screened, about 1,100 (0.31%) were called active. The sample as a whole holds a higher share of actives than the screen did. Values without a mark were called inactive.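 Rule for the calls: active = activation above the run cutoff, the mean activation of all test compounds plus 3 SD (cut at about 18% in these data); inactive = the rest.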
# Target: Muscarinic acetylcholine receptor M5 (Homo sapiens) (UniProt P08912)
# Sequence (P08912 whole entry, looked up): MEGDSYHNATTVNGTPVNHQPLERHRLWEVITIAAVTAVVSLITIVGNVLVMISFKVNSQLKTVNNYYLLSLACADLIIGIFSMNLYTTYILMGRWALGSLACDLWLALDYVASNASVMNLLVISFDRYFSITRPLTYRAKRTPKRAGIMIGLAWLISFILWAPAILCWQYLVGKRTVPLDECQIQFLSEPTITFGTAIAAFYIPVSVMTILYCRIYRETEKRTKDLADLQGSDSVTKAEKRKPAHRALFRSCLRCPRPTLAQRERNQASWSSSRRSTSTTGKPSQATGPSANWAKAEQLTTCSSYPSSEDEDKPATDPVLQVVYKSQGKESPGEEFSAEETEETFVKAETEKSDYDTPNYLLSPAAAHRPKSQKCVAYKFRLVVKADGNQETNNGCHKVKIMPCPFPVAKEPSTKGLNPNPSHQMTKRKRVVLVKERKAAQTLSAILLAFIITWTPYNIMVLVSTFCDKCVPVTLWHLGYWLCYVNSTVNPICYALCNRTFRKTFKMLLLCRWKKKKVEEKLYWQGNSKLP
# Experiment: human M5 muscarinic receptor positive allosteric modulators, primary screen, CHO-K1 cells, Fluo-8 calcium fluorescence (AID 624038)
# Conditions: CHO-K1 hM5, Fluo-8 calcium, ACh EC20 PAM; at 3 µM; stronger effect = higher value; 0% = ACh EC20, 100% = ACh EC100
# Method in brief: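 Test system: CHO-K1 hM5 cells / Doses: single-point, 3 µM nominal / Times: Post-acetylcholine fluorescence recording 140 s / Technique: Fluo-8 calcium fluorescence / Measure: Max/basal fluorescence ratio as % of EC20–EC100 ACh window / Benchmarks: low control EC20 acetylcholine (0%), high control EC100 acetylcholine (100%) / Replicates: one well per compound, no replicates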
row,SMILES,activation
1,Cc1ccc(NC(=O)N2CCSc3ccccc32)cc1,-6.2%
2,CN(C(=O)COC(=O)c1cc(-c2ccco2)nc2ccccc12)C1CCS(=O)(=O)C1 (configuration not stated),2.3%
3,CCn1ccnc1CN(C)C(=O)c1ccc2nc(Cc3ccc(OC)cc3)oc2c1,-3.69%
4,CCCC(C)NC(=O)C1CCN(C(=O)C2CC(=O)N(c3ccc(C)cc3)C2)CC1 (configuration not stated),1.21%
5,CC(CCc1ccccc1)NC(=O)COC(=O)c1ccc(F)cc1 (configuration not stated),-4.05%
6,CCc1c(C)sc(NC(=O)c2cccs2)c1C(N)=O,-8.58%
7,COc1ccc(Br)cc1CN1CCN(C(=O)c2cccc(OC)c2OC)CC1,2.23%
8,CCN(CC(=O)Nc1c(F)cccc1F)C(=O)c1ccc(Sc2nncn2C)c([N+](=O)[O-])c1,0.28%
9,O=C(c1ccco1)N1CCN(CCOc2ccccc2)CC1,2.94%
10,O=C(CC1(O)C(=O)N(CN2CCOCC2)c2ccccc21)c1ccccc1 (configuration not stated),37.4% (active)
11,CC(C)Cn1cc(-c2cncc3nccn23)cn1,-3.57%
12,CCOc1ccc(C(=O)NC2CCN(S(=O)(=O)CC)CC2)cc1,11.7%
13,COc1ccc(NC(=O)CS(=O)(=O)c2ccccc2)cc1,18.2% (active)
14,CCOc1ccc(S(=O)(=O)N2CCCC(C(=O)N3CCC(C(N)=O)CC3)C2)cc1Cl (configuration not stated),5.31%
15,NC1=C([N+](=O)[O-])C(c2ccccc2)C2=C(CCCC2=O)O1 (configuration not stated),23.6% (active)
16,CCOC(=O)c1c(NC(=O)c2cccs2)sc(C)c1C,27.8% (active)
17,CCCCNC(=O)N(O)C1N(/N=C/c2ccccc2O)C(=S)SC1(C)C (configuration not stated),-0.6%
18,CC(C)(C)OC(=O)C[C@@H]1C/C=C\C[C@H](CC(=O)N[C@@H](CO)Cc2ccccc2)C(=O)N[C@H](Cc2ccccc2)COC1=O,-0.44%
19,O=C(COC(=O)CNC(=O)c1ccccc1F)NCC(F)(F)F,16.4%
20,COc1ccc(C(C(=O)NCC2CCCO2)N(C(=O)Cn2nnc3ccccc32)c2ccc(NC(C)=O)cc2)cc1OC (configuration not stated),5.16%
21,Cc1ccccc1C(=O)Nc1ccccc1Sc1ccccc1,-14.3%
22,COc1ccc(CCNS(=O)(=O)c2ccc(C(=O)NCc3ccco3)cc2)cc1OC,1.67%
23,COC(=O)c1ccc(C)c(NC(=O)C2CC(=O)N(C3CCCC(C)C3C)C2)c1 (configuration not stated),0.01%

row,SMILES,activation
1,CC(N)C12CC3CC(CC(O)(C3)C1)C2 (configuration not stated),-3.44%
2,Cc1cc(C(=O)OCC(=O)Nc2nccs2)c2ccccc2n1,-1.11%
3,CN(Cc1ccccc1)C(=O)[C@@H]1CCCN1C(=O)[C@@H]1CCCN1C(=O)c1c(F)cccc1F,-3.49%
4,Cc1ccc(C)c(-n2c(SCC(=O)O)nc3sc4c(c3c2=O)CCCC4)c1,20.4% (active)
5,COc1ccccc1NC(=O)c1c(Br)cnn1C,0.59%
6,CN1CCN(S(=O)(=O)c2ccc(Nc3ccc(F)cc3)nc2)CC1,11.7%
7,Cc1nn(Cc2ccc(F)cc2)c(C)c1NC(=O)c1noc2c1CCc1ccccc1-2,-7.62%
8,CC(C)(C)OC(=O)C[C@@H]1C/C=C\C[C@@H](CC(=O)N[C@H](CO)Cc2ccccc2)C(=O)NCCOC1=O,-2.01%
9,CCc1nnc(NS(=O)(=O)c2ccc(NC(=O)c3cccc(OC(F)(F)C(F)F)c3)cc2)s1,18.4% (active)
10,CSc1ncc(C(=O)NCCCc2ccccc2)c(C)n1,-2.95%
11,Cc1ccc(NC(=O)CSc2nnc(CNC(=O)c3ccccc3F)o2)cc1Cl,-1.76%
12,O=C(COC(=O)/C=C/c1ccc(OC(F)F)cc1)NC1CCCCC1,-3.38%
13,Cc1ccccc1N(C(=O)CNC(=O)c1cccs1)C(C(=O)NC1CCCC1)c1ccncc1 (configuration not stated),5.18%
14,CN1CCC(=NNC(=O)CN(c2cccc(Cl)c2)S(C)(=O)=O)CC1,7.47%
15,CN(C)/C(=N\OC(=O)c1ccccc1)c1nonc1N,-4.7%
16,Cc1ccc(NC(=O)Cn2cnc3c(OCc4ccccc4)ncnc32)cc1C,1.1%
17,O=C(NCc1nnc(SCC(=O)N2CCCc3ccccc32)o1)c1ccccc1F,22.5% (active)
18,CCc1nnc(NS(=O)(=O)c2ccc(NC(=S)NC(=O)/C=C/c3cccs3)cc2)s1,2.07%
19,CCOc1ccc(NC(=O)CCC(=O)NNC(=O)NC2CCCCC2)cc1,21.3% (active)
20,Cn1nccc1NC(=O)CC(CC(=O)O)c1ccccc1 (configuration not stated),-3.88%
21,O=C(CCN1C(=O)[C@@H]2Cc3ccccc3CN2C1=O)NCCc1ccccc1,-2.71%
22,CCN(CC)S(=O)(=O)c1cc([N+](=O)[O-])ccc1N=Nc1c(O)n(C)c2ccccc12,-2.02%
23,CC(=O)c1cnn(-c2cc(Oc3ccc(F)cc3)ncn2)c1C,0.64%

row,SMILES,activation
1,C=CCN1C(=O)C(O)(CC(=O)c2ccc(Cl)cc2)c2ccccc21 (configuration not stated),12.2%
2,CCC(C(=O)NCc1ccc(OC)cc1)n1nc(C)n2c(cc3occc32)c1=O (configuration not stated),18.4% (active)
3,O=C(CCC(=O)n1ncc2ccccc21)NCc1ccccc1Cl,-1.46%
4,CCSc1nc2sc3c(c2c(=O)n1-c1ccc(C)cc1)CCN(C)C3,-1.06%
5,CCOc1ccc(N(C)S(=O)(=O)c2cnc[nH]2)cc1,11.8%
6,COCCNC(=O)c1onc(CSc2cccc(C)c2)c1C(=O)O,-3.85%
7,CCCCCNC(=O)C1C(=O)Nc2ccccc2C(=O)N1C(C)(C)C (configuration not stated),7.08%
8,COC(=O)Cc1nc2c(N)nc(N)nc2[nH]c1=O,5.33%
9,CCOc1ccc(NC(=O)CN(C)C(=O)CCSc2ccc(F)cc2)cc1OCC,-1.87%
10,Cc1cc(C)n(-c2ccc3nncn3n2)n1,0.99%
11,CCCCNC(=O)OC1CC2CC1[C@H]1CCCCN1C2=O (some centres not stated),0.25%
12,CCOC(=O)N1CCC(NC(=O)C(C)n2c3ccccc3c3cnn(C)c(=O)c32)CC1 (configuration not stated),-5.66%
13,CCOC(=O)c1cnc(-n2nc(C)cc2C)nc1NNc1cc(C)nc(-c2ccccc2)n1,0.83%
14,CCCC(C)n1[nH]c(=O)c2c(C)cc(C)nc21 (configuration not stated),4.59%
15,CCNc1nc(NCC)nc(N(C)n2cnnc2)n1,1.44%
16,C=CCOC(=O)c1ccccc1C(=O)OCC=C,0.16%
17,Cc1ccc(C)c(OCc2cc(C(=O)N3CCN(c4cnccn4)CC3)no2)c1,-8.08%
18,Cc1cc(-n2cnc(-c3cn(C)nc3C)n2)no1,-0.03%
19,CN(CC(=O)Nc1c(Cl)cccc1Cl)C(=O)CNC(=O)C1CCCCC1,7.43%
20,Cc1ccc(C(=O)OC2=CC(=O)CC(C)(C)C2)cc1,0.4%
21,CCCCOP(=O)(c1ccc(N(C)C)cc1)C(O)c1cc(OC)ccc1OC (configuration not stated),4.18%
22,CC(C)(C)n1nnnc1C(c1ccc2ncccc2c1)N1CCSCC1 (configuration not stated),-6.68%
23,COc1ccccc1C(=O)NC(=S)Nc1ccc(N2CCOCC2)cc1,4.29%

row,SMILES,activation
1,CCN1CCN(C(=O)C2CCCN(S(=O)(=O)c3ccc(OC)c(OC)c3)C2)CC1 (configuration not stated),-3.07%
2,CCCCn1nc(C(=O)OCC(=O)Nc2sccc2C(N)=O)c2ccccc2c1=O,-5.8%
3,COC(c1ccccc1)c1nnc(CCC(=O)N2CCN(CCOc3ccccc3)CC2)o1 (configuration not stated),20% (active)
4,Cc1nn(Cc2ccc(F)cc2)c(C)c1NC(=O)c1cccnc1Cl,24.4% (active)
5,CCCc1nc(-c2cc3cc(C)ccc3[nH]c2=O)no1,25% (active)
6,CC(=O)NC(CC(=O)Nc1nccs1)c1ccccc1 (configuration not stated),3.53%
7,Cc1nc2sc(C(c3ccco3)N3CCC4(CC3)OCCO4)c(O)n2n1 (configuration not stated),5.68%
8,CCCCn1c(N)c(N(CCC(C)C)C(=O)CC2OC(=O)c3ccccc32)c(=O)[nH]c1=O (configuration not stated),-2.77%
9,CC(NC(=O)c1cc2cc(Cl)ccc2oc1=N)c1ccccc1 (configuration not stated),35.2% (active)
10,OC[C@H]1O[C@@H](c2nc(-c3nc(-c4ccc(F)cc4)no3)cs2)[C@H](O)[C@@H](O)[C@H]1O,-2.26%
11,O=C(O)c1n[nH]nc1-c1ccccc1,3.89%
12,CCOc1ccc(C(=O)CCC(=O)Nc2ccncc2)cc1,-11.9%
13,Cc1ccc(S(=O)(=O)N(C)C)cc1NC(=O)CN1c2cccc3cccc(c23)S1(=O)=O,-2.16%
14,Cc1ccc(C(c2sc3nc(C)nn3c2O)N2CCN(c3ccc(F)cc3)CC2)cc1 (configuration not stated),42.2% (active)
15,CC(NC(=O)C(=O)Nc1nccs1)c1ccccc1 (configuration not stated),20.9% (active)
16,CC(=O)c1c(C)[nH]c(C(=O)NCc2ccc(C)cc2)c1C,11.5%
17,Cc1ccc(S(=O)(=O)N(C)C)cc1NC(=O)/C=C/c1cccs1,-1.18%
18,Cn1ncc(Br)c1C(=O)NC1CCCC1,36.9% (active)
19,CCCCSc1nnc(-c2ccc(C)cc2)o1,19.1% (active)
20,CCN(CC)Cc1csc2ccc(Br)cc12,-8.32%
21,C[C@H]1COC(=O)[C@H](CC(=O)OC(C)(C)C)C/C=C\C[C@@H](CC(=O)N[C@H](CO)Cc2ccccc2)C(=O)N1,20.5% (active)
22,Cc1cc(C)c2nc(N(CCN(C)C)C(=O)/C=C/c3cccs3)sc2c1,18.8% (active)
23,CCCc1nc(N2CCN(C)CC2)c2sc(=S)n(-c3ccccc3)c2n1,-2.27%
